# Experimental data taken from ChEMBL document CHEMBL1811814, “Synthesis and evaluation of indole, pyrazole, chromone and pyrimidine based conjugates for tumor growth inhibitory activities--development of highly efficacious cytotoxic agents” (Eur J Med Chem, 2010).
# How the values were obtained:
# Type in all cases: functional
# Design in all cases: scale not given: the % may be the effect or the level left
# [1] = test system: OVCAR-8; experiment: Growth inhibition of human OVCAR8 cells assessed tumor cell growth at 10^-5 M
# In short: (§1)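 NCI 60-human-tumor-cell-line panel screen. Each compound was tested at a single concentration of 10^-5 M, and percent growth of tumor cells was recorded for each cell line. Growth inhibition was expressed from these percent-growth values.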
# [2] = test system: NCI/ADR-RES; experiment: Growth inhibition of human NCI/ADR-RES cells assessed tumor cell growth at 10^-5 M; in short: as §1
# [3] = test system: SNB-75; experiment: Growth inhibition of human SNB75 cells assessed tumor cell growth at 10^-5 M
# In short: (§2)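 Single-dose screen at 10^-5 M across the 60 human tumor cell line panel, run to NCI standards. The value is the percent growth of each cell line in the presence of compound. Compounds active at this dose moved on to five-concentration testing (10^-4 to 10^-8 M).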
# [4] = test system: SF-268; experiment: Growth inhibition of human SF268 cells assessed tumor cell growth at 10^-5 M; in short: as §1
# [5] = test system: TK-10; experiment: Growth inhibition of human TK10 cells assessed tumor cell growth at 10^-5 M; in short: as §2
# [6] = test system: ACHN; experiment: Growth inhibition of human ACHN cells assessed tumor cell growth at 10^-5 M; in short: as §1
# [7] = test system: SN12C; experiment: Growth inhibition of human SN12C cells assessed tumor cell growth at 10^-5 M; in short: as §1
# [8] = test system: IGROV-1; experiment: Growth inhibition of human IGROV1 cells assessed tumor cell growth at 10^-5 M; in short: as §1
# [9] = test system: U-251; experiment: Growth inhibition of human U251 cells assessed tumor cell growth at 10^-5 M; in short: as §2
# [10] = test system: NCI-H23; experiment: Growth inhibition of human NCI-H23 cells assessed tumor cell growth at 10^-5 M; in short: as §1
# [11] = test system: HT-29; experiment: Growth inhibition of human HT-29 cells assessed tumor cell growth at 10^-5 M; in short: as §1
# [12] = test system: T47D; experiment: Growth inhibition of human T47D cells assessed tumor cell growth at 10^-5 M; in short: as §2
# [13] = test system: SF-539; experiment: Growth inhibition of human SF539 cells assessed tumor cell growth at 10^-5 M; in short: as §1
# [14] = test system: SNB-19; experiment: Growth inhibition of human SNB19 cells assessed tumor cell growth at 10^-5 M; in short: as §2
# [15] = test system: MDA-MB-468; experiment: Growth inhibition of human MDA-MB-468 cells assessed tumor cell growth at 10^-5 M; in short: as §1
# [16] = test system: CAKI-1; experiment: Growth inhibition of human Caki1 cells assessed tumor cell growth at 10^-5 M; in short: as §1
# [17] = test system: SW-620; experiment: Growth inhibition of human SW620 cells assessed tumor cell growth at 10^-5 M; in short: as §2
# [18] = test system: HCT-116; experiment: Growth inhibition of human HCT116 cells assessed tumor cell growth at 10^-5 M; in short: as §1
# [19] = test system: EKVX; experiment: Growth inhibition of human EKVX cells assessed tumor cell growth at 10^-5 M; in short: as §1
# [20] = Growth inhibition of human […] cells assessed tumor cell growth at 10^-5 M; in short: as §1
# [21] = test system: CCRF-CEM; experiment: Growth inhibition of human CCRF-CEM cells assessed tumor cell growth at 10^-5 M; in short: as §1
# [22] = test system: OVCAR-4; experiment: Growth inhibition of human OVCAR4 cells assessed tumor cell growth at 10^-5 M; in short: as §1
# [23] = test system: SF-295; experiment: Growth inhibition of human SF295 cells assessed tumor cell growth at 10^-5 M; in short: as §1
# [24] = test system: HOP-62; experiment: Growth inhibition of human HOP62 cells assessed tumor cell growth at 10^-5 M; in short: as §1
# [25] = test system: SK-OV-3; experiment: Growth inhibition of human SKOV3 cells assessed tumor cell growth at 10^-5 M; in short: as §1
# [26] = test system: MDA-MB-435; experiment: Growth inhibition of human MDA-MB-435 cells assessed tumor cell growth at 10^-5 M; in short: as §1
# [27] = test system: UACC-62; experiment: Growth inhibition of human UACC62 cells assessed tumor cell growth at 10^-5 M; in short: as §2
# [28] = test system: MOLT-4; experiment: Growth inhibition of human MOLT4 cells assessed tumor cell growth at 10^-5 M; in short: as §1
# [29] = test system: SK-MEL-2; experiment: Growth inhibition of human SK-MEL-2 cells assessed tumor cell growth at 10^-5 M; in short: as §1
# [30] = test system: UO-31; experiment: Growth inhibition of human UO31 cells assessed tumor cell growth at 10^-5 M; in short: as §2
# [31] = test system: K562; experiment: Growth inhibition of human K562 cells assessed tumor cell growth at 10^-5 M; in short: as §1
# [32] = test system: MCF7; experiment: Growth inhibition of human MCF7 cells assessed tumor cell growth at 10^-5 M; in short: as §1
# [33] = test system: PC-3; experiment: Growth inhibition of human PC3 cells assessed tumor cell growth at 10^-5 M; in short: as §1
# [34] = Growth inhibition of human Hs 578T cells assessed tumor cell growth at 10^-5 M; in short: as §1
# [35] = test system: Malme-3M; experiment: Growth inhibition of human MALME-3M cells assessed tumor cell growth at 10^-5 M; in short: as §1
# [36] = test system: HOP-92; experiment: Growth inhibition of human HOP92 cells assessed tumor cell growth at 10^-5 M; in short: as §1
# [37] = test system: HCC 2998; experiment: Growth inhibition of human HCC2998 cells assessed tumor cell growth at 10^-5 M; in short: as §1
# [38] = test system: SK-MEL-28; experiment: Growth inhibition of human SK-MEL-28 cells assessed tumor cell growth at 10^-5 M; in short: as §1
# [39] = test system: BT-549; experiment: Growth inhibition of human BT549 cells assessed tumor cell growth at 10^-5 M; in short: as §1
# [40] = test system: MDA-MB-231; experiment: Growth inhibition of human MDA-MB-231 cells assessed tumor cell growth at 10^-5 M; in short: as §1
# [41] = test system: OVCAR-5; experiment: Growth inhibition of human OVCAR5 cells assessed tumor cell growth at 10^-5 M; in short: as §1
# [42] = test system: RXF 393; experiment: Growth inhibition of human RXF393 cells assessed tumor cell growth at 10^-5 M; in short: as §1
# [43] = test system: A498; experiment: Growth inhibition of human A498 cells assessed tumor cell growth at 10^-5 M; in short: as §1
# [44] = test system: LOX IMVI; experiment: Growth inhibition of human LOXIMVI cells assessed tumor cell growth at 10^-5 M; in short: as §1
# [45] = test system: NCI-H460; experiment: Growth inhibition of human NCI-H460 cells assessed tumor cell growth at 10^-5 M; in short: as §1
# [46] = test system: NCI-H226; experiment: Growth inhibition of human NCI-H226 cells assessed tumor cell growth at 10^-5 M; in short: as §1
# [47] = test system: HL-60(TB); experiment: Growth inhibition of human HL-60(TB) cells assessed tumor cell growth at 10^-5 M
# In short: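 HL-60(TB), part of the 60-line panel, tested at a single concentration of 10^-5 M. The read-out is percent tumor cell growth relative to untreated growth.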
# [48] = test system: HCT-15; experiment: Growth inhibition of human HCT15 cells assessed tumor cell growth at 10^-5 M; in short: as §1
# [49] = test system: COLO 205; experiment: Growth inhibition of human COLO205 cells assessed tumor cell growth at 10^-5 M; in short: as §1
# [50] = test system: UACC-257; experiment: Growth inhibition of human UACC257 cells assessed tumor cell growth at 10^-5 M; in short: as §2
# [51] = test system: DU-145; experiment: Growth inhibition of human DU145 cells assessed tumor cell growth at 10^-5 M; in short: as §1
# [52] = test system: SK-MEL-5; experiment: Growth inhibition of human SK-MEL-5 cells assessed tumor cell growth at 10^-5 M; in short: as §1
# [53] = test system: NCI-H522; experiment: Growth inhibition of human NCI-H522 cells assessed tumor cell growth at 10^-5 M; in short: as §1
# [54] = test system: KM12; experiment: Growth inhibition of human KM12 cells assessed tumor cell growth at 10^-5 M; in short: as §1
# [55] = test system: 786-0; experiment: Growth inhibition of human 786-0 cells assessed tumor cell growth at 10^-5 M; in short: as §1
# [56] = test system: OVCAR-3; experiment: Growth inhibition of human OVCAR3 cells assessed tumor cell growth at 10^-5 M; in short: as §1
# [57] = test system: M14; experiment: Growth inhibition of human M14 cells assessed tumor cell growth at 10^-5 M; in short: as §1
# [58] = test system: NCI-H322M; experiment: Growth inhibition of human NCI-H322M cells assessed tumor cell growth at 10^-5 M; in short: as §1
# [59] = test system: SR; experiment: Growth inhibition of human SR cells assessed tumor cell growth at 10^-5 M; in short: as §2
# [60] = test system: A549; experiment: Growth inhibition of human A549 cells assessed tumor cell growth at 10^-5 M; in short: as §1
smiles,measurement,setting,value
CC1=NN(c2cccc(Cl)c2)C(=O)/C1=C\c1cn(C(=O)c2ccc(Cl)cc2)c2ccccc12,Activity,[1],98.63%
same,Activity,[2],107.61%
same,Activity,[3],80.97%
same,Activity,[4],98.24%
same,Activity,[5],167.41%
same,Activity,[6],88.25%
same,Activity,[7],92.22%
same,Activity,[8],75.7%
same,Activity,[9],94.02%
same,Activity,[10],91.24%
same,Activity,[11],101.17%
same,Activity,[12],79.84%
same,Activity,[13],97.75%
same,Activity,[14],99.84%
same,Activity,[15],103.55%
same,Activity,[16],92.37%
same,Activity,[17],99.26%
same,Activity,[18],100.16%
same,Activity,[19],79.35%
same,Activity,[20],97.03%
same,Activity,[21],118.43%
same,Activity,[22],99.58%
same,Activity,[23],102.34%
same,Activity,[24],94.61%
same,Activity,[25],91.35%
same,Activity,[26],120.68%
same,Activity,[27],90.62%
same,Activity,[28],99.47%
same,Activity,[29],105.09%
same,Activity,[30],76.43%
same,Activity,[31],107.93%
same,Activity,[32],87.82%
same,Activity,[33],95.29%
same,Activity,[34],92.29%
same,Activity,[35],101.23%
same,Activity,[36],99.69%
same,Activity,[37],108.88%
same,Activity,[38],112.94%
same,Activity,[39],95.84%
same,Activity,[40],87.79%
same,Activity,[41],97.61%
same,Activity,[42],94.47%
same,Activity,[43],123.09%
same,Activity,[44],90.49%
same,Activity,[45],109.18%
same,Activity,[46],86.8%
same,Activity,[47],117.42%
same,Activity,[48],91.41%
same,Activity,[49],113.51%
same,Activity,[50],105.58%
same,Activity,[51],104.66%
same,Activity,[52],90.74%
same,Activity,[53],100.77%
same,Activity,[54],93.09%
same,Activity,[55],104.1%
same,Activity,[56],97.57%
same,Activity,[57],96.55%
same,Activity,[58],109.45%
same,Activity,[59],96.12%
same,Activity,[60],96.27%
